Data reported in ChEMBL document CHEMBL4229397, “N-(7-Cyano-6-(4-fluoro-3-(2-(3-(trifluoromethyl)phenyl)acetamido)phenoxy)benzo[d]thiazol-2-yl)cyclopropanecarboxamide (TAK632) Promotes Inhibition of BRAF through the Induction of Inhibited Dimers” (J Med Chem, 2018).
pIC50: −log10 of the molar value. Active and inactive are the calls of the source. The rule behind the calls is not given here.

Tests used:
[1] = molecular target: T1, Serine/threonine-protein kinase B-raf (Homo sapiens, UniProt P15056); assay: Inhibition of N-terminal 6x-His-tagged BRAF kinase domain (unknown origin) expressed in baculovirus infected Sf9 insect cells co-expressing mouse p50cdc37 using C-terminal His-tagged/N-terminal GST-tagged full length human MEK1 as substrate after 1 hr by ELISA
Outline: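 His-tagged BRAF kinase domain (residues 442–724, WT or V600E) was preincubated with inhibitor 1 h at room temperature in 50 mM HEPES pH 7.0, 50 mM NaCl. It was then added to GST-MEK1 bound on glutathione plates, with 100 μM ATP final in 50 mM HEPES pH 7.0, 200 mM NaCl, 20 mM MgCl2, for 30 min at 37 °C. Phospho-MEK (S217/S221) was read by chemiluminescent ELISA. Curves run in duplicate/triplicate, min–max normalized, IC50 from log(inhibitor)–response fit.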

[2] = molecular target: Serine/threonine-protein kinase B-raf (Homo sapiens, UniProt P15056, V600E); assay: Inhibition of N-terminal 6x-His-tagged BRAF V600E mutant (unknown origin) expressed in baculovirus infected Sf9 insect cells co-expressing mouse p50cdc37 using C-terminal His-tagged/N-terminal GST-tagged full length human MEK1 as substrate after 1 hr by ELISA
Outline: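 ELISA: GST-MEK1 bound to glutathione-coated plate 1 h, room temperature. Insect-cell His-BRAF V600E (1:1000 dilution) preincubated with inhibitor 1 h, room temperature, then reacted with 100 μM ATP in 50 mM HEPES pH 7.0, 200 mM NaCl, 20 mM MgCl2, 30 min, 37 °C. Anti-pMEK S217/S221, HRP secondary, chemiluminescence. Duplicate or triplicate, min–max normalized, log(inhibitor)-response IC50.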

[3] = system: Serine/threonine-protein kinase B-raf (Homo sapiens), P15056 [V600E]; assay: Induction of N-terminal 6x-His-tagged BRAF V600E mutant (unknown origin) dimer formation expressed in baculovirus infected Sf9 insect cells co-expressing mouse p50cdc37 at 20 uM by sedimentation velocity method
[4] = molecular target: T1, Serine/threonine-protein kinase B-raf; assay: Induction of N-terminal 6x-His-tagged BRAF (unknown origin) dimer formation expressed in baculovirus infected Sf9 insect cells co-expressing mouse p50cdc37 assessed as melting temperature at 250 uM by differential scanning calorimetric method (reference value: 37.84 degC)
[5] = molecular target: T1, Serine/threonine-protein kinase B-raf; assay: Induction of N-terminal 6x-His-tagged BRAF (unknown origin) dimer formation expressed in baculovirus infected Sf9 insect cells co-expressing mouse p50cdc37 at 200 uM measured after trypsin digestion for 30 mins by coomassie blue staining-based SDS-PAGE method
[6] = molecular target: T1, Serine/threonine-protein kinase B-raf; assay: Induction of N-terminal 6x-His-tagged BRAF (unknown origin) dimer formation expressed in baculovirus infected Sf9 insect cells co-expressing mouse p50cdc37 assessed as melting temperature at 75 uM by differential scanning calorimetric method (reference value: 37.84 degC)
[7] = molecular target: T1, Serine/threonine-protein kinase B-raf; assay: Induction of N-terminal 6x-His-tagged BRAF (unknown origin) dimer formation expressed in baculovirus infected Sf9 insect cells co-expressing mouse p50cdc37 at 15 uM by sedimentation velocity method
[8] = system: Serine/threonine-protein kinase B-raf (Homo sapiens), P15056 [V600E]; assay: Induction of N-terminal 6x-His-tagged BRAF V600E mutant (unknown origin) dimer formation expressed in baculovirus infected Sf9 insect cells co-expressing mouse p50cdc37 at 10 uM by sedimentation velocity method
[9] = molecular target: T1, Serine/threonine-protein kinase B-raf; assay: Induction of N-terminal 6x-His-tagged BRAF (unknown origin) dimer formation expressed in baculovirus infected Sf9 insect cells co-expressing mouse p50cdc37 assessed as melting temperature at 125 uM by differential scanning calorimetric method

Serine/threonine-protein kinase B-raf (Homo sapiens), P15056 [V600E], sequence (P15056 whole entry V600E): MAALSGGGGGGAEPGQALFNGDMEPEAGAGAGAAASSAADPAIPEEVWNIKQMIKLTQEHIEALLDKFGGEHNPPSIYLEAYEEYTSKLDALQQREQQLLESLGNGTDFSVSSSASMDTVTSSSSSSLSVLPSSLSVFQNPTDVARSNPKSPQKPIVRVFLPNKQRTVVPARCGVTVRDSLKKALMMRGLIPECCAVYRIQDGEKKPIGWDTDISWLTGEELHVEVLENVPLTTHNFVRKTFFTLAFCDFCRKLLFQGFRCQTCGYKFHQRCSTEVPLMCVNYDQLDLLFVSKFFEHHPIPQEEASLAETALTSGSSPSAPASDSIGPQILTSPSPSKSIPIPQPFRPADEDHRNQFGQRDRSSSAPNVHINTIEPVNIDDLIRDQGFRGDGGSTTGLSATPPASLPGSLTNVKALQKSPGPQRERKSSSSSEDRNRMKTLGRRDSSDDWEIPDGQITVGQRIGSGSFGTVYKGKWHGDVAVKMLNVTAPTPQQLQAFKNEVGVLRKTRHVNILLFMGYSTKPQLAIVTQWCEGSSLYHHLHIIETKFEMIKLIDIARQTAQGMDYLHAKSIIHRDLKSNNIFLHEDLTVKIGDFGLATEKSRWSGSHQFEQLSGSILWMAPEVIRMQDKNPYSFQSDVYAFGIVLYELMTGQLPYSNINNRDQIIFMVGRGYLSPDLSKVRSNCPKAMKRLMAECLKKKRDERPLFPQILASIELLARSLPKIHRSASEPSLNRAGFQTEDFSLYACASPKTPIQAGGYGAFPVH
T1 sequence (P15056 whole entry, the tested form may be a part): as the sequence (P15056 whole entry V600E) above, with E600V counted along it
Serine/threonine-protein kinase B-raf (Homo sapiens, UniProt P15056, V600E), sequence (P15056 2-766 V600E limits assumed): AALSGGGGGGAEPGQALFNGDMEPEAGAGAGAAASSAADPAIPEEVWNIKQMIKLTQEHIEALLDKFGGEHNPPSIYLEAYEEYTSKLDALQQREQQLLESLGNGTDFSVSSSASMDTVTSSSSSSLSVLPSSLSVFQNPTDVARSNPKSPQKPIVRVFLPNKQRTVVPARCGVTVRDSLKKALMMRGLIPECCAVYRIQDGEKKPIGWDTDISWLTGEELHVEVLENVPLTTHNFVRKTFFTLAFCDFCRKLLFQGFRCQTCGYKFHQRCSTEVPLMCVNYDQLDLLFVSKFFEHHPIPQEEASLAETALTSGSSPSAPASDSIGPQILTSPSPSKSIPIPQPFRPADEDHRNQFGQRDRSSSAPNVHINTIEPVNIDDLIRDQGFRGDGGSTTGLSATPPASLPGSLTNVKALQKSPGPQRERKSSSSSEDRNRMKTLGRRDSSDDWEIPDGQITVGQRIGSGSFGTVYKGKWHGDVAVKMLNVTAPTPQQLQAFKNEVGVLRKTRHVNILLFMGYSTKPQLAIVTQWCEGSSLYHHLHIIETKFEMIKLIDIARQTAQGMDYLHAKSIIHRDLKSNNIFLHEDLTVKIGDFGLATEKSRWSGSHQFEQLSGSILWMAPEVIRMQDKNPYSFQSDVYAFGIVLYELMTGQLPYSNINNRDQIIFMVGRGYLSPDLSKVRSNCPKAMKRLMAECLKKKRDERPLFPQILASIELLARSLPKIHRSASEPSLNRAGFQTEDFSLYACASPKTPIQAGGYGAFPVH

Row | Structure (SMILES) | pIC50 [1] | pIC50 [2] | Activity [3] | Tm [4] [°C] | Activity [5] | Tm [6] [°C] | Activity [7] | Activity [8] | Tm [9] [°C]
1 | N#Cc1c(Oc2ccc(F)c(NC(=O)Cc3cccc(C(F)(F)F)c3)c2)ccc2nc(NC(=O)COCCOCCOCCOCCOCC(=O)Nc3nc4ccc(Oc5ccc(F)c(NC(=O)Cc6cccc(C(F)(F)F)c6)c5)c(C#N)c4s3)sc12 | 7.04 to 7.07 | 7.13 | inactive | – | – | – | – | – | –
2 | N#Cc1c(Oc2ccc(F)c(NC(=O)Cc3cccc(C(F)(F)F)c3)c2)ccc2nc(NC(=O)COCCOCCOCC(=O)Nc3nc4ccc(Oc5ccc(F)c(NC(=O)Cc6cccc(C(F)(F)F)c6)c5)c(C#N)c4s3)sc12 | 6.88 to 7.06 | 7.13 | inactive | 40.1 to 62.6 | inactive | 38.4 to 58.6 | inactive | inactive | 38.7 to 59.6
3 | N#Cc1c(Oc2ccc(F)c(NC(=O)Cc3cccc(C(F)(F)F)c3)c2)ccc2nc(NC(=O)COCC(=O)Nc3nc4ccc(Oc5ccc(F)c(NC(=O)Cc6cccc(C(F)(F)F)c6)c5)c(C#N)c4s3)sc12 | 6.27 | 6.38 | – | – | – | – | – | – | –
4 | N#Cc1c(Oc2ccc(F)c(NC(=O)Cc3cccc(C(F)(F)F)c3)c2)ccc2nc(NC(=O)COCCOCCOCCOCC(=O)Nc3nc4ccc(Oc5ccc(F)c(NC(=O)Cc6cccc(C(F)(F)F)c6)c5)c(C#N)c4s3)sc12 | 6.21 | 6.77 | – | – | – | – | – | – | –
5 | N#Cc1c(Oc2ccc(F)c(NC(=O)Cc3cccc(C(F)(F)F)c3)c2)ccc2nc(NC(=O)COCCOCCOCC(=O)Nc3nccs3)sc12 | 7.69 | – | – | – | Active | – | – | – | 63.3
6 | N#Cc1c(Oc2ccc(F)c(NC(=O)Cc3cccc(C(F)(F)F)c3)c2)ccc2nc(NC(=O)COCCOCCOCCOCCOCCOCCOCC(=O)Nc3nc4ccc(Oc5ccc(F)c(NC(=O)Cc6cccc(C(F)(F)F)c6)c5)c(C#N)c4s3)sc12 | 6.14 | 6.45 | – | – | – | – | – | – | –
7 | CCCS(=O)(=O)Nc1ccc(F)c(C(=O)c2c[nH]c3ncc(-c4ccc(Cl)cc4)cc23)c1F | – | – | – | – | inactive | – | inactive | – | –
8 | COCCOCC(=O)Nc1nc2ccc(Oc3ccc(F)c(NC(=O)Cc4cccc(C(F)(F)F)c4)c3)c(C#N)c2s1 | 8.24 | – | – | – | – | – | – | – | –
9 | N#Cc1c(Oc2ccc(F)c(NC(=O)Cc3cccc(C(F)(F)F)c3)c2)ccc2nc(NC(=O)C3CC3)sc12 | 8.15 to 8.49 | 8.35 | – | – | Active | – | Active | Active | 68.7
